Measured values from the RNAGym collection of RNA variant scans (doi:10.1101/gad.245936.114).
Fewer inactive variants are shown than the library holds.

B1: tRNA (parent)
chain: CUCUCGGUAGCCAAGUUGGUUUAAGGCGCAAGACUUUAAUUUAUCACUACGAAAUCUUGAGAUCGGGCGUUCGACUCGCCCCCGGGAGAUUUUUUCCUCGAGCAA

Variants of: B1
Assay: nonsense suppression (GFP-seq) (ratio to wild type); higher = more function; SUP4oc tRNA, yeast GFP reporter sort-seq
Procedure, shortened: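 Nonsense suppression (GFPSEQ) is the median GFP/RFP ratio of each sorting bin, weighted by the variant's estimated share of cells in that bin and expressed relative to the unmutated parent tRNA. Yeast strains carried genome-integrated variants of an ochre-suppressor tRNA from a library with ~3% random mutations, plus a galactose-driven GFP ochre reporter and RFP, and were grown in raffinose/galactose medium containing 80 mg/L adenine. Cells were sorted into GFP/RFP bins, each bin was Illumina-sequenced (phred ≥30), and variants were kept only with ≥100 reads and ≥30 cells.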

Variant | nonsense suppression
CUCUCGGUAGCCAAGUUGGUUAAAGGCGCAAGACUUUAAUUUAUCACUACGAAAUCUUGAGAUCGGGCGUUCGACUCGCCCCCGGGGGAUUUUUUCCUCGAGCAA [U22A A87G] | 0.501
CUCCCGGAAGCCAAGUUGGUUUAAGGCGCAAGACUUUAAUUUAUCACUACGAAAUCUUGAGAUCGGGCGUUCGACUCGCCCCCGGGAGAUUUUUUCCUCGAGCAA [U4C U8A] | 0.0441
CUCUCGGUAGCCAAGUUGGUUUAAGGCGCAAGACUUUAAUUUAUCACUACGAAAUCUUAAGAUCGGGCGUUCGAAUCGCCCCCGGGAGAUUUUUUCCUCGAGCAA [G59A C75A] | 0.717
CUCUCGGUAGCCAAGUUGGUUUAAGGCGCAAGACUUUAAUUUAUCACUACGAAAUCUUGAGACCGGGCGUUCGACUCUCCCCCGGGAGAUUUUUUCCUCGAGCAA [U63C G78U] | 0.0499
CUCUCUGUAGCCAAGUUGGUUUAAGGCGCAAGACUUUAAUUUAUCACUACGAAAUCUUGAGACCGGGCGUUCGACUCGCCCCCGGGAGAUUUUUUCCUCGAGCAA [G6U U63C] | ≤ 0.026
CUCUCGGUAGCCAAGUUGGUAUAAGGCGCAAGACUUUAAUUUAUCACUACGAAAUCUUGAGAUCGGGCGUUCGACCCGCCCCCGGGAGAUUUUUUCCUCGAGCAA [U21A U76C] | 1.18
CUCUCGGUAGCCGAGAUGGUUUAAGGCGCAAGACUUUAAUUUAUCACUACGAAAUCUUGAGAUCGGGCGUUCGACUCGCCCCCGGGAGAUUUUUUCCUCGAGCAA [A13G U16A] | 0.0391
CUCUCGGUAGCCAAGUUGGUUUAAGGCGCAAGACUUUAAUUUAUCACUACGAAAUCUUGAGAUCGGCCGUUCGACUCGGCCCCGGGAGAUUUUUUCCUCGAGCAA [G67C C79G] | 1.03
CUCUCGGUGGCCAAGUUGGUUUAAGGCGCAAGACUUUAAUUUAUCACUACGAAAUCUUGAGAACGGGCGUUCGACUCGCCCCCGGGAGAUUUUUUCCUCGAGCAA [A9G U63A] | 0.836
CUCUCGGUAGCUAAGUCGGUUUAAGGCGCAAGACUUUAAUUUAUCACUACGAAAUCUUGAGAUCGGGCGUUCGACUCGCCCCCGGGAGAUUUUUUCCUCGAGCAA [C12U U17C] | 0.212
CUCUCAGUAGCCAAGUUGGUUUAAGGCGCAAGACUUUAAUUUAUCACUACGAAACCUUGAGAUCGGGCGUUCGACUCGCCCCCGGGAGAUUUUUUCCUCGAGCAA [G6A U55C] | 0.262
CUCUCGGUAGCCAAGUUGGUUUAAGGCGCAAGACUUUAAUUUAUCACUACGAAACCUUGAGAUCGGGCGUUCGACUCGCCCCCGGGACAUUUUUUCCUCGAGCAA [U55C G88C] | 0.0568
CUAUCGGUAGCCAAGUUGGUUCAAGUCGCAAGACUUUAAUUUAUCACUACGAAAUCUUGAGAUCGGGCGUUCGACUCGCACCCGGGAGAUUUUUUCCUCGAGCAA [C3A U22C G26U C80A] | ≤ 0.026
CUCUCGGUAGCCAAGUUGGUUUACGGCGCUAGACUUUAAUUUAUCACUACGAACUCUGGAGAUCGGGCGUUCGAAUCGCCCCCGGGAGAUUUUUUCCUCGAGCAA [A24C A30U A54C U58G C75A] | 0.783
CUCUCGGUAGCCAAGUUGGUUUAAGGCGUAAGACUUUAAUUUAUCACUACGAAUUCUUGAGAUCGGGCGUUCGACUCGCCCCCGGGAGAUUUUUUCCUCGAGCAA [C29U A54U] | 0.869
CUCUUGGUAGCCAAGUUGGUUUAAGCCGCAAGACUUUAAUUUAUCACUACGAAAUCUUGAGAUCCGGCGUUCGACACGCCCCCGGGAGAUUUUUUCCUCGAGCAA [C5U G26C G65C U76A] | ≤ 0.026
CUCUCGGUAGCCAAGUUGGUUUAAGUCGCAAGAUUUUAAUUUAUCACUACGAAAUCUUGAGAUCGGGCGUUCGACUCGCCCCCGGGAGAUUUUUUCCUCGAGCAA [G26U C34U] | ≤ 0.026
UUGUCGGUAGCCAAGUUGGUUUAAGGCGCAAGACUUUAAUUUAUCACUACGAAAUCUUGAGAUCGGGCGUUCGACUCGCCCCCGGAAGAUUUUUUCCUCGAGCAA [C1U C3G G86A] | ≤ 0.026
CUUUCUGUAGCCAAGUUGGUUUAAGGCGCAAGACUUUAAUUUAUCACUACGAAAUCUUGAGAUCGGGCGUUCGACUCGCCCCCGGGAGAUUUUUUCCUCGAGCAA [C3U G6U] | 0.0343
CUCUCGGUAGCUAAGUUGGUUGAAGGCGCAAGACUUUAAUUUAUCACUACGAAAUCUUGAGAUCGGGCGUUCGACUCGCCCCCGGGAGAUUUUUUCCUCGAGCAA [C12U U22G] | 0.745
CUCUCGGUAACCAAGUUGGUUUAAGGCGCAAGCUUUUAAUUUAUCACUACGAAAUCUUGAGAUCGGGCGUUCGACUCGCCCCCGGGAGAUUUUUUCCUCGAGCAA [G10A A33C C34U] | ≤ 0.026
CUCACGGUAGCCAAGUUGGAUUAAGGCGCAAGACUUUAAUUUAUCACUACGAAAUCUUGAGAUCGGGCGUUCGACUCGCCCCCGGGAGAUUUUUUCCUCGAGCAA [U4A U20A] | 0.072
CUCUCGGUAGCCAAGUUGGUUUAAGGUGCAAGACUUUAAUUUAUCACUACGAAACAUUGAGAUCGGGCGUUCGACUCGCCCCCGGGAUAUUUUUUCCUCGAGCAA [C27U U55C C56A G88U] | ≤ 0.026
CUCUCGGUAGCCAAGUUGGUUUAAGGCGCAAGACUUUAAUUUAUCACUACGAAAUCUUGAGCUUGGGCGUUCGACUCGCCCCCCGGAGAUUUUUUCCUCGAGCAA [A62C C64U G84C] | ≤ 0.026
CUCUCAGUAGCCAAGUUGGUUUAAGGCGGAAGACUUUAAUUUAUCACUACGAAAUCUUGAGCUCGGGCGUUCGAGUCGCCCCCGGGAGAUUUUUUCCUCGAGCAA [G6A C29G A62C C75G] | ≤ 0.026
CUCUAGGUAGCCAAGUUGGUUUACGGCGCAAGACUUUAAUUUAUCACUACGAAAUCUUGAGAUCGGGCGUUCGACUCGCCCCCGGGAGAUUUUUUCCUCGAGCAA [C5A A24C] | 0.0269
CUCUCGGUACCCAAGUUGGUUUAAGGCGCAAGACUUUAAUUUAUCACUACGAAAUCUUGAGAUCGGGCGUACGUCUCGCCCCCGGGCGAUUUUUUCCUCGAGCAA [G10C U71A A74U A87C] | ≤ 0.026

Variant | nonsense suppression
CUCACGGUAGUCAAGUUGGUUUAAGGCGCAAGACUUUAAUUUAUCACUACGAAAUCUUGAGAUCGGGCGUUCGACUCGCCCCCGGGAGAUUUUUUCCUCGAGCAA [U4A C11U] | 0.0306
CUCUCGGUAGCCAAGUUGGUUUAAGGCGCUAGACUUUAAUUUAUCACUACGAAAUCUUGAGAUCGGGCCUUUGACUCGCCCCCGGGAGAUUUUUUCCUCGAGCAA [A30U G69C C72U] | ≤ 0.026
CUCUCAGUAGCCUAGUUGGUUUAAGGCGCAAGACUUUAAUUUAUCACUACGAAAUCUUGAGAUCGGGCGUUCGACUCGCCCCCGGGAGAUUUUUUCCUCGAGCAA [G6A A13U] | 0.0458
CUCUCGGUAGCUAAGUUGGUUUAAGGCGCAAGACUUUAAUUUAUCACUACGAAAUCUUGAGAUCGGGCGUUCGACUCUCCCCCCGGAGAUUUUUUCCUCGAGCAA [C12U G78U G84C] | ≤ 0.026
CUGUCGGUAGCCAAGUUGGUUUAAGGCGCAAGACUUUAAUUUAUCACUACGAAAUCUUGAGAUCGGGCGUUCGACUAGCCCCCGGGAGAUUUUUUCCUCGAGCAA [C3G C77A] | ≤ 0.026
CUCUCGGUAGCCAAGUUGGUCUAAGGCGCAAGACUUUAAUUUAUCACUACGAAAUUUUGAGAUCGGGCGUUCGACUCGCCCCCGGGAGAUUUUUUCCUCGAGCAA [U21C C56U] | 0.174
CCCUCGGUAGCCAAGUUGGUUUAAGGCGCAAGACUUUAAUUUAUCACUACGAAAUCUUGAGAUCGGGCGUUCGACUCGCCCCCGGGAGAUUUUUUCCUCGAGCAA [U2C] | 0.185
CUCUCGGUAGCCAAGUUGGUUUAAGGCGCAUGACUUUAAUUUAUCACUACGAAAUAUUGAGAUCGGGCGCUCGACUCGCCCCCGGGAGGUUUUUUCCUCGAGCAA [A31U C56A U70C A89G] | ≤ 0.026
CUCUCGGUAGCCAAGUUGGUUUAAGGCGCAAGACUUUAAUUUAUCACUACGAAAUCAUGAGAUCGGGCGUUCGACACGCCCCCGGGAGAUUUUUUCCUCGAGCAA [U57A U76A] | ≤ 0.026
CUCUCGGUAGCUAAGUUGGUUUCAGGCGCAAGACUUUAAUUUAUCACUACGAAAUCUUGAGAUCGGGCGUUCGACUCCCCCCCGGGAGAUUUUUUCCUCGAGCAA [C12U A23C G78C] | ≤ 0.026
CUCUCGUUAGCCAAGUUGGUUUAAGGCGCAAGACUUUAAUUUAUCACUACGAAAUCUUGAGAUCGGGCGUUCGACUCGACCCCGUUAUAUUUUUUCCUCGAGCAA [G7U C79A G85U G86U G88U] | ≤ 0.026
CUCUCGGUAGCCAAGUUGGUUUAAGGCGCAAGACUUUAAUUUAUCACUACGAAAUCUUGGGAUGGGGCGUUCGACUCGCCCCCGGGAGAUUUUUUCCUCGAGCAA [A60G C64G] | ≤ 0.026
CUCUCGGUUGCCAAGUUGGUUUAAGGCGCAAGACUUUAAUUUAUCACUACGAAAUCUUGAGAUCGGGCGUUCGACUCGCCCCCUGGAGAUUUUUUCCUCGAGCAA [A9U G84U] | 0.0747
CUCUCGGUAGCCAAGUUGGUUAAAGGCUCAAGACUUUAAUUUAUCACUACGAAUUCUUGAGAUCGGGCGGUCGACUCGCCCCCGGGCGAUUUUUUCCUCGAGCAA [U22A G28U A54U U70G A87C] | ≤ 0.026
CUCUCGGUAGCCAAGUUGGUUUAAGGCGCAAGACUUUAAUUUAUCACUACGAAAUCUUCAGAUCGGGAGUUCGACUCGCCCCCGGGAUCUUUUUUCCUCGAGCAA [G59C C68A G88U A89C] | ≤ 0.026
CUCUCGGUAGCCAAGUUGGAUUAAGGCGCAAGACUUUAAUUUAUCACUACGAAAUCUUGAGACCGGGCGUUCGACUCGCCCCCGGGAGAUUUUUUCCUCGAGCAA [U20A U63C] | 0.191
CUCUCGGUAGCCAAGUUGGUUUGAGGCGCAAGACUUUAAUUUAUCACUACGAAAUCUUGAGAGCGGGCGUUCGACUCGCCCCCGGGAGAUUUUUUCCUCGAGCAA [A23G U63G] | ≤ 0.026
CUCUCGGUAGCCAAGUUGGUUUAAGGCGCAAGACGUUAAUUUAUCACUACGAAAUAUUGAUAACGGGCGUUCGACUCGCCCCCGGGAGAUUUUUUCCUCGAGCAA [U35G C56A G61U U63A] | ≤ 0.026
CUCCCGGUAGUCAAGUUGGUUUAAGGCGCAAGACUUUAAUUUAUCACUACGAAAUCUUGAGAUCGGGCGUUCGACUCGCCCCCGGGAGAUUUUUUCCUCGAGCAA [U4C C11U] | 0.109
AUCUCGGUAGCCAAGUUGGUUUAAGGCGCAAGACUUUAAUUUAUCACUACGAAAUCUUGAGAUCGGGCGUUCAACUCGCCCCCGGGAGAUUUUUUCCUCGAGCAA [C1A G73A] | 0.112
CUCUCGGUAGCCAAGUUGGUUUAAGGCGUAAGACUUUAAUUUAUCACUACGAAAUCUUGAGAUCGGGCGUUCGACUGGCCCCCGGGAGAUUUUUUCCUCGAGCAA [C29U C77G] | 0.0454
CUCUCGGUAGCCAAGUUGGUUUAAGGCCCAAGACUUUAAUUUAUCACUACGAAAUCUUAAGAUCGGGCGUUCGACUCGCCCCCGGGAGAUUUUUUCCUCGAGCAA [G28C G59A] | ≤ 0.026
CUCUCGGUAGUCAAGUUUGUUUAAGGCGCAAGACUUUAAUUUAUCACUACGAAAUCUGGAGAUCGGGCGUUCGACUCGCCCCCGGGAGAUUUUUUCCUCGAGCAA [C11U G18U U58G] | ≤ 0.026
CUCUCGGUAGCCAAGUUGGUUUAAGGCGCAAGACUUUAAUUUAUCACUACGAAAUCUUGAGAGCGGGCGUUCGACUCGCCCCCGGGAGAUUUUUUCCUCGAGCAA [U63G] | 1.14
CUCUCGGUAUCCAAGUUGGUUUAAGGCGCAAGACUUUAAUUUAUCACUACGAAAUCUUGAGAUCGGGCGUUCGACUCGCCCCCAGUAGAUUUUUUCCUCGAGCAA [G10U G84A G86U] | ≤ 0.026
CUCUCGGUAGCCAAGUUGGUUUAAGGCGUAAGACUUUAAUUUAUCACUACGAAAUCUUGAAAUCGGGCGUUCGACUCGCCCCCGGGAGAUUUUUUCCUCGAGCAA [C29U G61A] | 0.83
CUCCCGGGAGCCAAGUUGGUUUAAGGCGCAAGACUUUAAUUUAUCACUACGAAAUCUUGAGAUCAGGCGUUCGACUCGCCCCCGGGAGAUUUUUUCCUCGAGCAA [U4C U8G G65A] | ≤ 0.026
